NF-kB expr up = NF-kB expression increase, human neuronal cells; fold change at 12.5 µM; NF-kB reporter expression; stronger effect = higher value; 1.6% of 190,000 active; in the data active means fold change above about 3.3
APP 5'UTR act = activates APP 5'UTR luciferase reporter; SH-SY5Y APP 5'UTR luciferase reporter, luminescence; zero percent = DMSO vehicle wells; AID 1276; 1% of 190,000 active; activation, % at 2 µM;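 active means activation above a set limit, based on mean plus 3 SD of controls, cut at about 140% in these data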
FLuc inhib CS = Photinus pyralis luciferase inhibition counter-screen | ATPLite firefly luciferase biochemical luminescence, 10 min | AID 1006 | inhibition, % at 10 µM | 1.5% of 200,000 active | P08659;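 active means inhibition above about 50% when tested at 10 µM, limit read from the data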
Target sequence (P08659 whole entry, looked up): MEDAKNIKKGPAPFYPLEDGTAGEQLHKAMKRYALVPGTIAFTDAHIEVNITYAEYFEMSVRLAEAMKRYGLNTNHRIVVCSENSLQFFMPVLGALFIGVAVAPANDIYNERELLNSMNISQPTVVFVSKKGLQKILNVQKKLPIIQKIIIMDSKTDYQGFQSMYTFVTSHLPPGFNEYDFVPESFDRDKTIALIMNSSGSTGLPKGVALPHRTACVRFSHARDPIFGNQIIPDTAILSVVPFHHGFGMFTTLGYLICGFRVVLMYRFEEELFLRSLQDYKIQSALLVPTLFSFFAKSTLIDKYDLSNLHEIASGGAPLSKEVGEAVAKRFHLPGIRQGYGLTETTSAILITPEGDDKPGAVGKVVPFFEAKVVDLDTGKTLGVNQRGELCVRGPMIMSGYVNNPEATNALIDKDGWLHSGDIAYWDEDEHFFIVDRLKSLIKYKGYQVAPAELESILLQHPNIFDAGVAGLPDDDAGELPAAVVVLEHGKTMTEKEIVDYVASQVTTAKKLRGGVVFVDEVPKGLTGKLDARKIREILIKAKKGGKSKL
Pf gametocyte = kills late stage P. falciparum gametocytes; 0.065% of 150,000 active; inhibition, % at 10.9 µM; AID 743093; P. falciparum stage V gametocytes, ATP luminescence, 24 h;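 active means inhibition above the mean plus 3 SD of compounds within the control limits, set per campaign, cut at about 38% in these data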
STAT1 act = activators of IFN-gamma induced STAT1 signaling; NIH 3T3 STAT1-luciferase reporter, luminescence; 100% = IFN-gamma alone, no compound; activation (% of control), % at 5.5 µM; 2.6% of 200,000 active; AID 932;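 active means activation above the screen-wide mean activation plus 3 SD, cut at about 130% in these data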
FLuc act counter = affects firefly luciferase, flagging false hits in luciferase stimulation screens; activation factor at 10 µM; ATPlite luciferase biochemical, luminescence, 10 min; 0 = ATP-free wells, 1 = DMSO control; 200,000 tested, under 10 active;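 active means luciferase activation factor, scaled between plate controls, of at least 2 with compound at 10 µM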
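Material: Luciferase/luciferin reagent mix | Doses: Test compounds dosed from 2 mM stocks in 100% DMSO | Timing: 10 min incubation after luciferase reagent addition, room temperature | Measured by: Luminescence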
Large screens that a line does not name were inactive. Rows were chosen to be rich in hits. Some 3.5% of all compounds tested hit in one or more screens of this group.

COC(=O)C(Cc1ccc(O)cc1)NC(=O)c1ccccc1 (centres undefined)	none (no result: Pf gametocyte)
Cc1ccc(C(=O)O)cc1NC(=S)NC(=O)c1ccc(-c2ccccc2)cc1	FLuc inhib CS 86
COc1ccc(Oc2nccc(-c3ccc(F)cc3)c2C#N)cc1	none
CCCCOC(=O)Nc1ccc(N2CCCCC2)cc1	NF-kB expr up 6.1, STAT1 act 140
CC(C)C(=O)Nc1ccc(-c2nc3ccccc3c(=O)o2)cc1	FLuc inhib CS 90
Cc1ccc2nc(-c3cc(N)cc(N)c3)oc2c1	FLuc inhib CS 94.3
Cc1cc(N2CCOCC2)ccc1/C=C1/SC(=O)NC1=O	NF-kB expr up 5.28, STAT1 act 151.7
O=C(Nc1cnc2ccccc2c1)N1CCOCC1	none
N/C(=N\OC(=O)COc1cc(Cl)c(Cl)cc1Cl)c1ccncc1	STAT1 act 131
Cc1nc(-c2ccccc2)sc1-c1ccn[nH]1	APP 5'UTR act 164, FLuc inhib CS 70
CCOc1ccc(C(=O)NCC(c2cccs2)N(C)C)cc1 (centres undefined)	none
O=C(Nc1ccc2nc3n(c(=O)c2c1)CCCCC3)c1ccccn1	STAT1 act 145.2 (no result: Pf gametocyte)
O=c1oc2ccccc2n1Cc1cccc(C(F)(F)F)c1	none (no result: NF-kB expr up, APP 5'UTR act, FLuc inhib CS, STAT1 act, FLuc act counter)
COc1ccc(OC)c(NC(=O)COC(=O)CN(C)S(=O)(=O)c2ccc(C)cc2)c1	none
O=[N+]([O-])c1cc(Cl)ccc1-c1nc(-c2ccccc2)no1	NF-kB expr up 13, FLuc inhib CS 67, STAT1 act 188
O=C1C(Cl)=C(NC2CCCCC2)C(=O)N1c1ccc(Cl)cc1	STAT1 act 141 (no result: Pf gametocyte)
Cc1ccc2c(c1)N=C(c1ccc(Cl)cc1)CO2	NF-kB expr up 3.6, STAT1 act 148
C(#Cc1ccccc1)Cn1nnc2ccccc21	STAT1 act 134 (no result: Pf gametocyte)
CC1CCN(CCCNC(=O)c2cc3sccc3n2C)CC1	none
COc1cc(NC(=O)COc2ccc(-n3ccnc3)cc2)cc(OC)c1	none
O=C(NC(=S)Nc1ccc2cn[nH]c2c1)c1ccccc1	STAT1 act 148
C(=N\Nc1nc(-c2ccccc2)cs1)/c1cccs1	NF-kB expr up 7.37, STAT1 act 144.9 (no result: Pf gametocyte)
CC(C)(C)OC(=O)C[C@@H]1C/C=C\C[C@@H](CC(=O)N[C@H](CO)Cc2ccccc2)C(=O)N2CCC[C@H]2COC1=O	none (no result: NF-kB expr up, APP 5'UTR act, FLuc inhib CS, STAT1 act, FLuc act counter)
CCN(CC)c1cc(CS(=O)c2ccccc2)nc(-c2ccccc2)n1 (centres undefined)	none (no result: NF-kB expr up, APP 5'UTR act, FLuc inhib CS, Pf gametocyte, FLuc act counter)
CCCOc1ccc(NC(=O)c2cc3cc(C)ccc3[nH]2)cc1	none (no result: NF-kB expr up, APP 5'UTR act, FLuc inhib CS, STAT1 act, FLuc act counter)
O=C(Nc1cccc(Br)c1)c1cc2ccccc2o1	NF-kB expr up 5.7, APP 5'UTR act 158, STAT1 act 142
CCN(CC)S(=O)(=O)c1cc(C(=O)OCC(=O)Nc2ccc(-c3nc4ccc(C)cc4s3)cc2)ccc1F	NF-kB expr up 6, APP 5'UTR act 143, STAT1 act 145 (no result: Pf gametocyte)
N/C(=N\OC(=O)c1cc(Cl)ccc1Cl)c1ccccn1	APP 5'UTR act 172, FLuc inhib CS 75
O=CNC(=O)c1ccccc1C(=O)O	none
CC(C)c1ccc(-c2nnc(N)s2)cc1	NF-kB expr up 3.8, FLuc inhib CS 80, STAT1 act 133 (no result: Pf gametocyte)
Cc1ccc(S(=O)(=O)N2CCN(Cc3ccccc3)CC2)c(C)c1N(C)S(=O)(=O)c1ccccc1	Pf gametocyte 42
Cc1c(C(N)=O)sc2nc(-c3ccccc3)cn12	none (no result: Pf gametocyte)
CN(CCc1ccccn1)C(=O)CCc1nnc(CCCc2ccccc2)o1	STAT1 act 133
O=C(N/N=C/c1ccco1)c1cccc(N2CCCC2=O)c1	FLuc inhib CS 52
CCOc1cc(C2NN=C(c3ccccc3)S2)ccc1OCc1ccc(F)cc1 (centres undefined)	NF-kB expr up 4.5, STAT1 act 133 (no result: Pf gametocyte)
Cc1ccc(-c2cc(=O)c3ccccc3[nH]2)cc1	none (no result: Pf gametocyte)
CN(CCc1ccccn1)Cc1ccc(Cl)cc1	none (no result: Pf gametocyte)
O=C(Cc1c(O)c2ccccc2[nH]c1=O)NC1CCCCCC1	none (no result: Pf gametocyte)
N/C(=N\OC(=O)COc1ccc(Br)cc1Cl)c1ccccn1	NF-kB expr up 5.6, APP 5'UTR act 193 (no result: Pf gametocyte)
O=C(NNC(=O)c1cc(-c2ccccc2)nc2ccccc12)Nc1cccc(Cl)c1	none
NNc1ccc2nnc(C(F)(F)C(F)(F)C(F)(F)F)n2n1	none
CCNc1nc(C)c(CN(C(C)=O)c2ccccc2)nc1C#N	none (no result: Pf gametocyte)
O=C(COc1ccc(F)cc1)c1ccc2c(c1)CCCC2	STAT1 act 137 (no result: NF-kB expr up, FLuc inhib CS, Pf gametocyte, FLuc act counter)
COc1ccc(-c2cc(-c3cc(C)ccc3O)[nH]n2)cc1	NF-kB expr up 18, STAT1 act 146 (no result: Pf gametocyte)
Cc1ccc(C(=O)NC(C)(COc2nonc2C)COc2nonc2C)cc1	none (no result: Pf gametocyte)
O=C(CCCn1c(=O)[nH]c2cc(Cl)ccc2c1=O)NCCCN1CCN(c2ccc(F)cc2)CC1	none
O=C(O)c1cc2c(ccc3ccccc32)oc1=O	none
C/C(=N\NC(=O)c1nn(C)c(C)c1Br)c1ccc(NC(=O)c2ccc(C)s2)cc1	STAT1 act 133
O=C(N/N=C/C1CCCCC1)c1ccccn1	APP 5'UTR act 139, STAT1 act 137 (no result: Pf gametocyte)
O=C(CSc1nccc(=O)[nH]1)N1CCN(c2ccccc2)CC1	none
Nc1ccc(-c2nc3ccc(N)cc3o2)cc1	FLuc inhib CS 86.6 (no result: Pf gametocyte)
O=C(COC(=O)CCC(=O)c1ccc2c(c1)OCCO2)NCc1ccc2c(c1)OCO2	none (no result: Pf gametocyte)
CNC(=S)N1N=C(c2ccc(C)cc2)CC1c1ccc(Cl)cc1 (centres undefined)	NF-kB expr up 4.5
C/C(=N\NC(=O)COc1ccc(C(C)(C)C)cc1)c1ccc(-n2ccnc2)cc1	FLuc inhib CS 80 (no result: Pf gametocyte)
O=C(NCCOc1ccccc1)c1cc2ccccc2o1	NF-kB expr up 4.4 (no result: Pf gametocyte)
O=C(CN1CCCC1)Nc1ccc(NC(=O)Nc2ccccc2)cc1	STAT1 act 130.9 (no result: Pf gametocyte)
Oc1ccccc1/C=N/Nc1nccnc1Cl	none
CNC(=S)N1N=C(c2ccccc2)CC1c1ccccc1Cl (centres undefined)	none
Nc1ccc(/C=C/C(=O)c2ccco2)cc1	FLuc inhib CS 54.8
O=c1c(Br)c(N2CCCCC2)cnn1-c1ccccc1	NF-kB expr up 3.92, APP 5'UTR act 166.5, STAT1 act 146.6 (no result: Pf gametocyte)
CN(C)c1ccc(CNc2nc(-c3ccccc3)nn2S(C)(=O)=O)cc1	none
O=c1[nH]c(C2CC2)nc2sc3c(c12)CCCC3	none (no result: NF-kB expr up)
CCOc1ccc(-c2nc3ccccc3c(=O)o2)cc1	NF-kB expr up 6.3, FLuc inhib CS 68
O=C(Nc1ccc(Cl)cc1)C(c1ccccc1)N(CCO)CCO (centres undefined)	NF-kB expr up 4.3
COC(=O)C1=C(O)C(C(=O)OC)C(c2ccc(C)cc2)C(C#N)(C#N)C1c1ccc(C)cc1 (centres undefined)	none
O=C1c2ccccc2NC(c2ccc3c(c2)OCCO3)N1c1ccc2c(c1)OCCO2 (centres undefined)	NF-kB expr up 4.4 (no result: Pf gametocyte)
O=C(Nc1ccc(Cl)cn1)c1cccc2ccccc12	none (no result: NF-kB expr up, APP 5'UTR act, FLuc inhib CS, STAT1 act, FLuc act counter)
NC(=O)CNC1CC(=O)N(CCc2ccccc2)C1=O (centres undefined)	none (no result: Pf gametocyte)
O=C(N/N=C/c1ccccn1)c1cc(C2CC2)[nH]n1	none
Cc1cc2c(cc1C)/C(=N/NC(=O)c1ccccn1)CCC2	none (no result: NF-kB expr up, APP 5'UTR act, FLuc inhib CS, STAT1 act, FLuc act counter)
C=CCN1C(=O)C(CC(=O)Nc2ccccc2)SC1=Nc1c(C)n(C)n(-c2ccccc2)c1=O (centres undefined)	none (no result: Pf gametocyte)
Cn1ccnc1-c1ccc(-c2nccn2C)cc1	none (no result: NF-kB expr up, APP 5'UTR act, FLuc inhib CS, STAT1 act, FLuc act counter)

Assay outcomes: PubChem, several laboratories
